Inhibition data for 25 compounds are collected here from PubChem BioAssay AID540295 (The Scripps Research Institute Molecular Screening Center, 2011).

About 1,700 (0.47%) of roughly 360,000 compounds were called active.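 Rule for the calls: active = inhibition above its plate's cutoff, the mean of tested wells on that plate plus 3 SD (cut at about 29% in these data); inactive = the rest.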 For the sample, actives were picked, then their nearest neighbours and some compounds at random.

The inhibition is the change of the read-out against control, counted positive when it falls.

Chain of Melanocortin receptor 4 (Homo sapiens) (P32245 whole entry, looked up): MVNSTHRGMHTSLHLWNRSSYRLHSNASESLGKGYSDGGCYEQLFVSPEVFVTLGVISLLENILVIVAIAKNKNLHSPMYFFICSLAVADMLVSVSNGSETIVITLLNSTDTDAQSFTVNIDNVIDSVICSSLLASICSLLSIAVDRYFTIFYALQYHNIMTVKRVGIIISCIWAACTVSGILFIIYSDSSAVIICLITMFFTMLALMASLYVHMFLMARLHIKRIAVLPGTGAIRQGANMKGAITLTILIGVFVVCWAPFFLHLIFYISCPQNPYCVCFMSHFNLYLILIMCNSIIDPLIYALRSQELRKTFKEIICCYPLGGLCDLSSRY

This assay has as its target Melanocortin receptor 4 (Homo sapiens) (UniProt P32245). Put plainly: blockers of MC4R Gs-cAMP response – cell-based, TR-FRET, antagonist arm of biased-ligand search, primary screen (AID 540295).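 Note: 0% = Melanotan II alone and 100% = Melanotan II plus saturating MCL0020.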 The note with it: MC4R-expressing cells, MTII-stimulated cAMP, LANCE TR-FRET; at 6.5 µM; hits give high values. A digest of the protocol:
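System: U2OS-MC4R stable cell line; Technique: Eu-cAMP/anti-cAMP TR-FRET, emission 671 nm; Repeats: single well per compound; Also added: Melanotan II; Dosing: one concentration, 6.5 µM nominal; Schedule: 30-min compound, 1-h challenge, 1-h detection, room temperature.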
Take `COc1ccc(-n2nc(C(=O)NCC(=O)N3CCN(c4ccccc4OC)CC3)c3ccccc3c2=O)c(OC)c1`: the inhibition was 1.93% (inactive).

Turning to `COCC(=O)Nc1c(C(=O)N2CCCC2)oc2ccccc12`, the inhibition was 2.6% (inactive).

Turning to `CCOC(=O)C(C)n1cnc2scc(-c3ccc(C)c(C)c3)c2c1=O` (stereo not given), the inhibition is 1.47% (inactive).

Regarding `O=C(Nc1ccc2ccccc2c1[N+](=O)[O-])c1ccccc1`, the inhibition was -1.17% (inactive).

For `Cc1csc(/N=C/N(C)C)c1C#N`, the inhibition is 1.05% (inactive).

As for `Cc1ccc(-c2nnc(CN3CCN(C)CC3)o2)cc1`, the inhibition is 30.6% (active).

`CSc1nnc(NC(=O)c2nc(S(=O)(=O)Cc3ccc(C)cc3)ncc2Cl)s1`: the inhibition is 44.6% (active).

Regarding `CCCCn1nc(C(=O)N2CCc3ccccc32)c2ccccc2c1=O`, the inhibition was 9.32% (inactive).

Regarding `COc1ccc(Oc2c(Cl)cnn(-c3ccccc3)c2=O)cc1`, the inhibition was 54.6% (active).

`CCOC(=O)CSc1nc(C)c(Oc2ccc(Cl)cc2Cl)c(=O)[nH]1`: the inhibition is 5.59% (inactive).

On to `CC(=O)NC12CC3CC(C1)CC(C(=O)N1CCN(C(=O)c4ccco4)CC1)(C3)C2`, for which the inhibition was -0.56% (inactive).

As to `COc1ccc2oc(=O)cc(CN3CCOCC3)c2c1`, the inhibition was 5.75% (inactive).

As to `C=CCOC(=O)C1=C(C)N=C2SCCC(=O)N2C1/C=C/c1ccccc1OC` (stereo not given), the inhibition was 6.17% (inactive).

With `COc1cc(NC(=O)c2cc(-c3ccc(F)cc3OC(C)C)n[nH]2)cc(OC)c1OC`, the inhibition is 19.5% (inactive).

Regarding `CCOC(=O)c1c(C)oc2cc(Sc3ccccc3)c(O)c(O)c12`, the inhibition is 6.42% (inactive).

Regarding `CCCC(NC(=O)c1ccccc1)c1nc2ccccc2n1Cc1ccc(C(=O)OC)o1` (stereo not given), the inhibition was -3.45% (inactive).

Consider `CNC(=O)C[C@H]1C(=O)N(c2ccc(OC)cc2)C[C@@H]1Cc1ccccc1`, for which the inhibition was -3.72% (inactive).

Take `CC(C)Cc1nc(N2CCOCC2)c(C#N)c2c1CCC2`: the inhibition was 8.79% (inactive).

In the case of `N#Cc1c(-c2cccs2)nc(SCC(=O)c2ccc(Br)cc2)[nH]c1=O`, the inhibition is 39.6% (active).

Take `COc1ccc2oc(N)nc2c1`: the inhibition is -3.46% (inactive).

Consider `O=C(CCCOc1ccccc1)NCc1ccco1`, for which the inhibition is 2.67% (inactive).

In the case of `COc1ccc(C(C[N+](=O)[O-])n2nc(C)cc2C)cc1` (stereo not given), the inhibition is 46.6% (active).

With `C/C(=N\OCC(=O)Nc1ccc(Br)cc1)c1cccs1`, the inhibition was -1.35% (inactive).

As for `CCOc1ccc(S(=O)(=O)NCc2ccc3c(c2)OCO3)cc1C`, the inhibition is 3.78% (inactive).

`Cc1cc(-n2cnc(-c3cn(C)nc3C)n2)no1`: the inhibition was 3.28% (inactive).
